Assay results from ChEMBL document CHEMBL1275392, “Assessment of chemoselective neoglycosylation methods using chlorambucil as a model” (2010).

Tests used:
SK-MEL-5 = assay: Growth inhibition of human SK-MEL-5 cells at 10 uM after 7 days by celltiter-glo assay; assay type: functional; settings: SK-MEL-5, 168 h, read-out: GI
M14 [1] = assay: Growth inhibition of human M14 cells after 7 days by celltiter-glo assay; assay type: functional; settings: M14, 168 h
SNB-75 = assay: Growth inhibition of human SNB75 cells after 7 days by celltiter-glo assay; assay type: functional; settings: SNB-75, 168 h
MDA-MB-231 = assay: Growth inhibition of human MDA-MB-231 cells at 10 uM after 7 days by celltiter-glo assay; assay type: functional; settings: MDA-MB-231, 168 h, read-out: GI
SK-MEL-28 = assay: Growth inhibition of human SK-MEL-28 cells after 7 days by celltiter-glo assay; assay type: functional; settings: SK-MEL-28, 168 h
NCI-H522 = assay: Growth inhibition of human NCI-H522 cells after 7 days by celltiter-glo assay; assay type: functional; settings: NCI-H522, 168 h
MOLT-4 = assay: Growth inhibition of human MOLT4 cells after 7 days by celltiter-glo assay; assay type: functional; settings: MOLT-4, 168 h
[2] = Growth inhibition of human […] cells at 10 uM after 7 days by celltiter-glo assay; assay type: functional; settings: 168 h, read-out: GI
[3] = Growth inhibition of human p53 deficient H1299 cells after 7 days by celltiter-glo assay; assay type: functional; settings: NCI-H1299, 168 h
Outline: (§1)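 Cells seeded at 500 per well in 384-well plates. Compounds came from 30 mM DMSO stocks, serially diluted and tested in quadruplicate. Incubation was 7 d at 37 °C under 5% CO2. Calcein AM (10 μM) and EthD-1 were added, followed by a fluorescence read. CellTiter-Glo lysis was then done for 10 min at room temperature, with a luminescence read. GI50 came from curve fitting.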

TK-10 = assay: Growth inhibition of human TK10 cells at 10 uM after 7 days by celltiter-glo assay; assay type: functional; settings: TK-10, 168 h, read-out: GI
HL-60(TB) = assay: Growth inhibition of human HL-60(TB) cells after 7 days by celltiter-glo assay; assay type: functional; settings: HL-60, 168 h
[4] = Growth inhibition of human p53 deficient Hep3B cells after 7 days by celltiter-glo assay; assay type: functional, Hep 3B2; settings: 168 h; outline: as §1
HCT-15 = assay: Growth inhibition of human HCT15 cells at 10 uM after 7 days by celltiter-glo assay; assay type: functional; settings: HCT-15, 168 h, read-out: GI
SF-295 = assay: Growth inhibition of human SF295 cells at 10 uM after 7 days by celltiter-glo assay; assay type: functional; settings: SF-295, 168 h, read-out: GI
LOX IMVI = assay: Growth inhibition of human LOXIMVI cells at 10 uM after 7 days by celltiter-glo assay; assay type: functional; settings: 168 h, read-out: GI
NCI-H23 = assay: Growth inhibition of human NCI-H23 cells at 10 uM after 7 days by celltiter-glo assay; assay type: functional; settings: NCI-H23, 168 h, read-out: GI
SK-OV-3 = assay: Growth inhibition of human SKOV3 cells after 7 days by celltiter-glo assay; assay type: functional; settings: SK-OV-3, 168 h
SN12C = assay: Growth inhibition of human SN12C cells at 10 uM after 7 days by celltiter-glo assay; assay type: functional; settings: 168 h, read-out: GI
HCC 2998 = assay: Growth inhibition of human HCC2998 cells at 10 uM after 7 days by celltiter-glo assay; assay type: functional; settings: HCC 2998, 168 h, read-out: GI
U-251 = assay: Growth inhibition of human U251 cells at 10 uM after 7 days by celltiter-glo assay; assay type: functional; settings: U-251, 168 h, read-out: GI
UACC-62 [5] = assay: Growth inhibition of human UACC62 cells after 7 days by celltiter-glo assay; assay type: functional; settings: UACC-62, 168 h
A549 [6] = assay: Growth inhibition of human A549 cells expressing p53 after 7 days by celltiter-glo assay; assay type: functional; settings: A549, 168 h
K562 = assay: Growth inhibition of human K562 cells at 10 uM after 7 days by celltiter-glo assay; assay type: functional; settings: K562, 168 h, read-out: GI
SF-539 = assay: Growth inhibition of human SF539 cells at 10 uM after 7 days by celltiter-glo assay; assay type: functional; settings: SF-539, 168 h, read-out: GI
HCT-116 = assay: Growth inhibition of human HCT116 cells after 7 days by celltiter-glo assay; assay type: functional; settings: HCT-116, 168 h
HOP-62 [7] = assay: Growth inhibition of human HOP62 cells after 7 days by celltiter-glo assay; assay type: functional; settings: HOP-62, 168 h
KM12 = assay: Growth inhibition of human KM12 cells after 7 days by celltiter-glo assay; assay type: functional; settings: KM12, 168 h
ACHN = assay: Growth inhibition of human ACHN cells at 10 uM after 7 days by celltiter-glo assay; assay type: functional; settings: 168 h, read-out: GI
SK-MEL-2 = assay: Growth inhibition of human SK-MEL-2 cells after 7 days by celltiter-glo assay; assay type: functional; settings: SK-MEL-2, 168 h
CCRF-CEM = assay: Growth inhibition of human CCRF-CEM cells after 7 days by celltiter-glo assay; assay type: functional; settings: 168 h
UACC-62 [8] = assay: Growth inhibition of human UACC62 cells at 10 uM after 7 days by celltiter-glo assay; assay type: functional; settings: UACC-62, 168 h, read-out: GI
SNB-19 = assay: Growth inhibition of human SNB19 cells at 10 uM after 7 days by celltiter-glo assay; assay type: functional; settings: SNB-19, 168 h, read-out: GI
OVCAR-4 = assay: Growth inhibition of human OVCAR4 cells at 10 uM after 7 days by celltiter-glo assay; assay type: functional; settings: OVCAR-4, 168 h, read-out: GI
M14 [9] = assay: Growth inhibition of human M14 cells at 10 uM after 7 days by celltiter-glo assay; assay type: functional; settings: M14, 168 h, read-out: GI
MDA-MB-435 = assay: Growth inhibition of human MDA-MB-435 cells at 10 uM after 7 days by celltiter-glo assay; assay type: functional; settings: MDA-MB-435, 168 h, read-out: GI
CAKI-1 = assay: Growth inhibition of human Caki1 cells at 10 uM after 7 days by celltiter-glo assay; assay type: functional; settings: CAKI-1, 168 h, read-out: GI
OVCAR-8 = assay: Growth inhibition of human OVCAR8 cells after 7 days by celltiter-glo assay; assay type: functional; settings: OVCAR-8, 168 h
A549 [10] = assay: Growth inhibition of human A549 cells after 7 days by celltiter-glo assay; assay type: functional; settings: A549, 168 h
786-0 = assay: Growth inhibition of human 786-0 cells at 10 uM after 7 days by celltiter-glo assay; assay type: functional; settings: 786-0, 168 h, read-out: GI
A549 [11] = assay: Growth inhibition of human A549 cells at 10 uM after 7 days by celltiter-glo assay; assay type: functional; settings: A549, 168 h, read-out: GI
DU-145 = assay: Growth inhibition of human DU145 cells after 7 days by celltiter-glo assay; assay type: functional; settings: DU-145, 168 h
HOP-62 [12] = assay: Growth inhibition of human HOP62 cells at 10 uM after 7 days by celltiter-glo assay; assay type: functional; settings: HOP-62, 168 h, read-out: GI
COLO 205 = assay: Growth inhibition of human COLO205 cells at 10 uM after 7 days by celltiter-glo assay; assay type: functional; settings: COLO 205, 168 h, read-out: GI

## CON(CCCc1ccc(N(CCCl)CCCl)cc1)C1OC[C@@H](O)[C@@H]1O (stereo partly drawn)
SK-MEL-5
  inhibition of growth at 10 µM: 79%
M14 [1]
  GI50: 9.25 µM
SNB-75
  GI50: 19.5 µM
MDA-MB-231
  inhibition of growth at 10 µM: 87.5%
SK-MEL-28
  GI50: 36.5 µM
NCI-H522
  GI50: 10 µM
MOLT-4
  GI50: 1.22 µM
[2]
  inhibition of growth at 10 µM: 15.9%
[3]
  GI50: 0.37 µM
TK-10
  inhibition of growth at 10 µM: 97.2%
HL-60(TB)
  GI50: 1.88 µM
[4]
  GI50: 0.67 µM
HCT-15
  inhibition of growth at 10 µM: 77.1%
SF-295
  inhibition of growth at 10 µM: 56.6%
LOX IMVI
  inhibition of growth at 10 µM: 54.8%
NCI-H23
  inhibition of growth at 10 µM: 54.4%
SK-OV-3
  GI50: 1.5 µM
SN12C
  inhibition of growth at 10 µM: 54.2%
HCC 2998
  inhibition of growth at 10 µM: 73.3%
U-251
  inhibition of growth at 10 µM: 59.9%
UACC-62 [5]
  GI50: 1.69 µM
A549 [6]
  GI50: 1.1 µM
K562
  inhibition of growth at 10 µM: 88.5%
SF-539
  inhibition of growth at 10 µM: 51.8%
HCT-116
  GI50: 14.5 µM
HOP-62 [7]
  GI50: 8.28 µM
KM12
  GI50: 30 µM
ACHN
  inhibition of growth at 10 µM: 14.3%
SK-MEL-2
  GI50: 20.2 µM
CCRF-CEM
  GI50: 2.36 µM
UACC-62 [8]
  inhibition of growth at 10 µM: 52.1%
SNB-19
  inhibition of growth at 10 µM: 65.8%
OVCAR-4
  inhibition of growth at 10 µM: 77.2%
M14 [9]
  inhibition of growth at 10 µM: 67.2%
MDA-MB-435
  inhibition of growth at 10 µM: 83%
CAKI-1
  inhibition of growth at 10 µM: 13.6%
OVCAR-8
  GI50: 9.13 µM
A549 [10]
  GI50: 12.2 µM
786-0
  inhibition of growth at 10 µM: 67.9%
A549 [11]
  inhibition of growth at 10 µM: 69.7%
DU-145
  GI50: 1.8 µM
HOP-62 [12]
  inhibition of growth at 10 µM: 73.2%
COLO 205
  inhibition of growth at 10 µM: 93.3%
